CTSL1 counter-1 = Fasciola hepatica cathepsin L1 inhibitors, primary screen, counter-screen for PFM18AAP inhibitor project, biochemical, QFRET, fluorogenic peptide substrate; recombinant F. hepatica cathepsin L1, Z-Leu-Arg-MCA fluorescence; inhibition, % at 5.96 µM; hit rate 0.49% among 300,000;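 active = inhibition above the mean of all tested compounds plus 3 SD, set per screening campaign, cut at about 17% in these data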;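 note: 0% = plate median of test compound wells and 100% = 1 µM Z-Phe-Ala-diazomethylketone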
VIM-2 inh = VIM-2 metallo-beta-lactamase inhibitors, primary screen, biochemical, epi-absorbance readout, Pseudomonas aeruginosa enzyme; inhibition, % at 5.6 µM; hit rate 0.89% among 290,000; AID 1527, 2009; purified VIM-2, nitrocefin hydrolysis, epi-absorbance fluorescence;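 active = inhibition above the mean of all tested compounds plus 3 SD, cutoff set per screening run, cut at about 7.5% in these data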;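 note: red hydrolysis product quenches plate fluorescence so inhibitors raise well fluorescence; 0% = enzyme with DMSO and 100% = DMSO without enzyme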
IMP-1 inhibitor = IMP-1 metallo-beta-lactamase inhibitors, primary screen, biochemical, epi-absorbance readout, Pseudomonas aeruginosa enzyme; metallo-beta-lactamase IMP-1 (Pseudomonas aeruginosa); purified IMP-1, nitrocefin hydrolysis, epi-absorbance fluorescence; inhibition, % at 5.6 µM; hit rate 0.45% among 290,000; AID 1556, 2009;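 active = inhibition above the mean plus 3 SD of all compounds in the same screening run, cut at about 4.5% in these data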;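 note: 0% = IMP-1 with DMSO and 100% = DMSO wells lacking enzyme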
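System – purified recombinant IMP-1 beta-lactamase · Input – IMP-1 dispensed at 0.2 nM · Timing – 15 min preincubation plus 25 min reaction at 25 °C · Signal – Epi-absorbance fluorescence, 480 nm excitation, 530 nm emission · Measure – percent IMP-1 inhibition derived from blank-referenced optical density · Controls – Enzyme-plus-DMSO low control, enzyme-free DMSO high control · Replication – singlicate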
PfM18AAP inh-1 = PfM18AAP inhibitors, malaria aminopeptidase, primary screen, biochemical, QFRET, recombinant enzyme; H-Glu-NHMec fluorogenic cleavage; M18 aspartyl aminopeptidase (Plasmodium falciparum 3D7); hit rate 1.2% among 290,000; inhibition, % at 7.35 µM;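 active = inhibition above the campaign mean inhibition over all tested compounds plus 3 SD, cut at about 28% in these data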;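 note: 0% = plate median of test compound wells and 100% = 2 mM ZnCl2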
PfM18AAP inh-2 = PfM18AAP inhibitors, malaria aminopeptidase, confirmation, biochemical, QFRET, recombinant enzyme, triplicate; shares compounds with PfM18AAP inh-1; H-Glu-NHMec fluorogenic cleavage; inhibition, % at 7.35 µM; hit rate 28% among 2,400; AID 2170, 2009;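 active = mean inhibition over replicate wells above the hit cutoff set for the earlier primary screen, cut at about 29% in these data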;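 note: 0% = median of test compound wells and 100% = 2 mM ZnCl2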
CTSL1 counter-2 = cathepsin L1 inhibitors, retest, confirmation, counter-screen for PFM18AAP inhibitor project, biochemical, QFRET, triplicate. inhibition, % at 5.96 µM. 2,400 tested, under 10 active. AID 2178, 2009. purified cathepsin L1, Z-Leu-Arg-MCA fluorescence. shares compounds with PfM18AAP inh-1;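 active = average inhibition across replicates above the hit cutoff set in the earlier primary screen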;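 note: 0% = median of test compound wells and 100% = Z-Phe-Ala-diazomethylketone 1 µM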
Target sequence (P07711 whole entry, looked up): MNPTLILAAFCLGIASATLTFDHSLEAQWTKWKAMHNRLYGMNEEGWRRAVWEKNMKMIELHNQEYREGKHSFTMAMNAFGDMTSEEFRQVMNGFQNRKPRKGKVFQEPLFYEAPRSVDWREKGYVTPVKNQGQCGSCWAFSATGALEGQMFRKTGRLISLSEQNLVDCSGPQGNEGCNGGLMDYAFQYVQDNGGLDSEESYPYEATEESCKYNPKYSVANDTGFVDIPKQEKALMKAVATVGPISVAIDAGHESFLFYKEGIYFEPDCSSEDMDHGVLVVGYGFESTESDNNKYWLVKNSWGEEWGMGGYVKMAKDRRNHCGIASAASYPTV
The depositor's hits bear a star; . = no result shown. Only some compounds are listed: those with a hit (about 2.7% of all), similar ones and a draw of the others.

SMILES	CTSL1 counter-1	VIM-2 inh	IMP-1 inhibitor	PfM18AAP inh-1	PfM18AAP inh-2	CTSL1 counter-2
Cc1ccc(NC(=O)O/N=C/c2ccc(N(C)C)cc2)cc1	3	-1	-4	-3	.	.
CCCCn1c(=O)c2ccccc2n2c(=S)[nH]nc12	1	-5	-4	32*	-2	-3
CC1(C)Cc2c(sc3nc(=S)[nH]c(N)c23)CO1	5	-2	-1	32*	-11	5
CCCN(CCC)C(=O)c1cc([N+](=O)[O-])cc2c1-c1ccc([N+](=O)[O-])cc1C2=C(C#N)C#N	-1	-3	-1	-3	.	.
CC(C)N(C(C)C)S(=O)(=O)c1ccc(NN)nc1	-1	-2	-2	38*	37*	3
CCOc1ccccc1NC(=S)NCc1ccccc1	3	-1	-2	-1	.	.
Cc1ccc(N2C(=O)C(Cl)=C(N3CCCCCC3)C2=O)cc1	6	0	0	-12	.	.
CCC(=O)NNc1nc2c(Cl)cccc2s1	-5	-3	-1	33*	19	-3
O=C(OCC(=O)c1ccc(Cl)s1)c1ccccn1	-1	-4	-1	2	.	.
CCNC(=S)NNC(=O)c1ccoc1C	-3	-5	-2	33*	-16	4
CC1CN(C(=O)CCS(=O)(=O)c2ccccc2)CC(C)O1 (configuration not stated)	-9	1	1	-5	.	.
O=C1CN(C(=O)COC(=O)/C=C/c2ccc(S(=O)(=O)N3CCOCC3)cc2)c2ccccc2N1	0	1	-3	2	.	.
CC(C)NC(=S)NNc1nc2ccccc2s1	5	-1	-2	41*	34*	1
O=C(Nn1cnnc1)c1cc(-c2ccccn2)nc2ccccc12	-6	-1	-3	50*	47*	-4
O=C(Nc1ccccc1Cl)c1ccc2nc(N3CCOCC3)sc2c1	5	-2	-2	-3	.	.
COc1ccc2[nH]c(C(=O)O)c(CCC(=O)O)c2c1	-3	-5	2	4	.	.
CC(=O)c1ccc(N2CCN(c3ccc(C(N)=O)cc3[N+](=O)[O-])CC2)cc1	7	0	-3	-2	.	.
CCOc1ccc(/C=N/n2c(C3CCCCC3)n[nH]c2=S)cc1	-2	-3	-1	7	.	.
Cc1oc2c(O)c(O)ccc2c(=O)c1-c1ccc(Cl)cc1	-3	-1	-4	44*	19	-3
COc1cc(/C=N/N2C(=O)CSC2=S)cc(Br)c1O	.	3	-4	27	.	.
Fc1ccc(-n2c(-c3ccc4c(c3)OCO4)n[nH]c2=S)cc1Cl	0	0	-4	22	.	.
CCn1c2ccccc2n2c(=O)c(=O)n(CC(=O)Nc3ccc(C(C)C)cc3)nc12	0	-2	-3	-7	.	.
O=[N+]([O-])c1ccc(NNS(=O)(=O)c2cc(Cl)ccc2Cl)nc1	.	-5	-3	55*	-3	1
CCN1CCN(C(=S)c2ccc(OCC(=O)NCc3ccccc3)cc2)CC1	-1	0	1	39*	-7	3
O=C(NCc1n[nH]c(=S)n1-c1cccc(C(F)(F)F)c1)c1ccco1	7	0	-2	34*	-10	-5
SMILES	CTSL1 counter-1	VIM-2 inh	IMP-1 inhibitor	PfM18AAP inh-1	PfM18AAP inh-2	CTSL1 counter-2
O=C(C1=C(O)C(=O)N(CCN2CCOCC2)C1c1ccc([N+](=O)[O-])cc1)c1cc2ccccc2o1 (configuration not stated)	2	-1	-2	34*	-36	-1
Cc1cc(=S)[nH]c(=S)[nH]1	1	-1	-2	38*	-9	5
O=C1CCc2ccc(NC(=O)C3CC3)cc2N1	0	-2	-4	2	.	.
Cc1ccc(Nc2nc(/N=C/NO)n[nH]2)cc1C	-3	-3	-3	33*	-4	-2
Cc1ccc(N=C(NO)c2nonc2N)c(C)c1	1	-3	0	34*	6	0
CC(C)C(C(=O)Nc1ncn[nH]1)N1C(=O)c2ccccc2C1=O (configuration not stated)	-3	-1	-1	40*	56*	5
CCOc1cc(C(=O)N/N=C/C2CC=CCC2)cc(OCC)c1OCC (configuration not stated)	9	-3	-5	-4	.	.
COc1ccccc1N1C(=O)C=C(Sc2nc(C)cc(C)n2)C1=O	-2	-2	-4	35*	-322	-2
O=C(O)CC1CCC(=C(Cl)Cl)C1 (configuration not stated)	2	-2	-1	64*	-25	3
CCCCNC(=O)CCn1nc(-c2ccc(C)cc2)c2ccccc2c1=O	1	-4	-3	2	.	.
O=C(NNc1ccc(Cl)nn1)c1ccc(Cl)cc1	2	0	-4	38*	-4	-2
Cc1ccc(C(=O)Nc2nnc(CC(=O)N/N=C/c3ccc(O)c(O)c3)s2)cc1	9	0	1	56*	50*	5
O=C(Nc1ccc(F)cc1)c1cccc(N2C(=O)C3C4C=CC(C5CC45)C3C2=O)c1 (configuration not stated)	2	-2	0	0	.	.
NS(=O)(=O)c1ccc(NC(=S)N2CCC(Cc3ccccc3)CC2)cc1	-1	-3	-4	37*	-19	-4
OCC[C@H]1C[C@H](O)[C@@H](O)[C@]2(Cc3ccccc3CCO2)O1	-3	.	.	.	.	.
COc1cc(NC(=O)NNC(=O)c2cc3occc3n2C)cc(OC)c1OC	-5	-4	-4	60*	30*	-1
O=C(NNC(=O)c1ccc2ccccc2c1O)Nc1ccc(F)cc1	0	-2	-3	34*	-3	3
Cc1ccc(S(=O)(=O)Nc2nc(C)cc(NN)n2)cc1	0	-2	-1	40*	29*	-1
Cn1c(CNC(=O)C(Cc2ccccc2)NC(=O)c2cccc(F)c2)cc(=O)n(C)c1=O (configuration not stated)	-5	1	0	1	.	.
Cc1cccn2c(=O)c(/C=C(\C#N)C(=O)NC3CCS(=O)(=O)C3)c(Oc3ccc(F)cc3)nc12 (configuration not stated)	0	-1	-3	8	.	.
CC(=O)ONC(=Nc1ccccc1)c1nonc1N	-34	1	0	36*	-6	-46
CCC(=O)NNc1nc2c(C)cccc2s1	-3	-4	-2	48*	23	-4
O=C1/C(=C/c2ccncc2)SC(=S)N1Nc1ccccc1	0	-2	-3	32*	10	-6
CCCn1c(=S)[nH]c2cc(C(=O)N(CCO)Cc3ccccc3)ccc2c1=O	0	-5	-5	-4	.	.
CCOC(=O)CC(NC(=O)CCc1c(C)nc2ncnn2c1C)c1ccc(C)cc1 (configuration not stated)	0	-2	0	0	.	.

Screening data: PubChem, The Scripps Research Institute Molecular Screening Center
